Source: ChEMBL document CHEMBL6127097, “Structure-Guided Discovery of cis-Hexahydro-pyrido-oxazinones as Reversible, Drug-like Monoacylglycerol Lipase Inhibitors” (J Med Chem, 2024)
Active and inactive are the calls of the source.

Assays:
[1] = Tmax in Wistar rat at 10 mg/kg, ip measured […] by LC-MS/MS analysis; type: ADME, organism-based; conditions: in vivo
In short: (§1)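 Male Wistar rats, single dose. i.v. in NMP/0.9% NaCl 30:70; p.o. and i.p. in NMP/HPMC/diisooctyl sulfosuccinate 10:90; 3 per i.v./p.o. group, 6 i.p. K2EDTA plasma sampled 0.083–7 h, plus 24 h for i.v./p.o.; brain and CSF at 1, 2, 7 h (i.p. only). LC-MS/MS, noncompartmental analysis.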

[2] = Bioavailability in Wistar rat at 10 mg/kg, ip measured upto 24 hrs by LC-MS/MS analysis; type: ADME, organism-based; conditions: in vivo
[3] = Tmax in Wistar rat at 5 mg/kg, po measured upto 24 hrs by LC-MS/MS analysis; type: ADME, organism-based; conditions: in vivo; in short: as §1
[4] = Half-life in Wistar rat at 10 mg/kg, ip […] by LC-MS/MS analysis; type: ADME, organism-based; conditions: in vivo; in short: as §1
[5] = Clearance in human hepatocytes assessed per 10 million cells; type: ADME, cell-based, Hepatocyte; conditions: read-out: CLH
[6] = Drug concentration in mouse CSF at 30 mg/kg, ip measured after 24 hrs; type: ADME, organism-based, Cerebrospinal fluid; conditions: read-out: Ct
[7] = Clearance in rat microsomes; type: ADME, Microsome
[8] = Chemical stability at pH 6.5 incubated for 2 hrs; type: physicochemical; conditions: buffer, pH 6.5, 2 h
In short: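 Compound was held in aqueous buffer at the stated pH for 2 h at 37 °C.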

[9] = Free fraction in human plasma incubated for 5 hrs by equilibrium dialysis based LC-MS/MS analysis; type: ADME, cell-free
In short: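 Equilibrium dialysis across a 12–14 kDa cutoff membrane in a Teflon 96-well device. Pooled frozen plasma is adjusted to pH 7.4 and spiked at 1000 nM initial total, against Soerensen buffer pH 7.4. Incubation is 5 h at 37 °C, 5% CO2, with diazepam control in each well. %fu = 100 × buffer/matrix concentration after dialysis; recovery accepted at 80–120%.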

Mus musculus = assay: Antiinflammatory activity in LPS-induced CD-1 mouse neuroinflammation model assessed as decrease in peripheral tissue IL-1beta mRNA expression at 30 mg/kg, ip measured after 6 hrs by qRT-PCR analysis; type: functional, organism-based
In short: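 CD-1 mice were dosed with NaCl + vehicle, LPS (5 mg/kg) + vehicle, or LPS + inhibitor at 30 mg/kg i.p. (vehicle NaCl/DMSO/Tween 80, 80/10/10). They were sacrificed 6 h post-compound. LCN2 and IL1b mRNA in peripheral tissue were measured by droplet digital qRT-PCR.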

[10] = target: T1, Monoglyceride lipase (Mus musculus) (UniProt O35678); assay: In vivo receptor occupancy at MAGL receptor in mouse at 30 mg/kg, ip measured after 4 hrs; type: functional, organism-based
T1 sequence (whole entry): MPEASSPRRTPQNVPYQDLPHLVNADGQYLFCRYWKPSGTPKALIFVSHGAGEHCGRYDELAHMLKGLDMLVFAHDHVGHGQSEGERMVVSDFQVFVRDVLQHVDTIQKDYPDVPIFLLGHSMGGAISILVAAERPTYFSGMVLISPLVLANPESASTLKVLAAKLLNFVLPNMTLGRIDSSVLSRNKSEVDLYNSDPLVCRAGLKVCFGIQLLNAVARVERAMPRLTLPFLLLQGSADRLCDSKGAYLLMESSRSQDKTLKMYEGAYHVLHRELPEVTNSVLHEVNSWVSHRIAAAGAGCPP

[11] = target: T1, Monoglyceride lipase (Mus musculus); assay: In vivo receptor occupancy at MAGL receptor in mouse at 30 mg/kg, ip measured after 16 hrs; type: functional, organism-based
In short: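 Mice dosed 30 mg/kg i.p. in NaCl/DMSO/TW80 (80/10/10). Brain proteome was prepared at set time points over 24 h and MAGL occupancy read by activity-based protein profiling.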

| SMILES | Tmax [1] | bioavailability [2] | Tmax [3] | half-life [4] | hepatocyte CLint [5] | concentration at 24 h [6] | microsomal CLint [7] | Stability [8] | fraction unbound at 5 h [9] | Activity (Mus musculus) | Activity [10] | Activity [11] |
| --- | --- | --- | --- | --- | --- | --- | --- | --- | --- | --- | --- | --- |
| O=C1CO[C@H]2CCN(C(=O)N3CCC(Cc4ccc(C(F)(F)F)cc4)CC3)C[C@H]2N1 [listing 1 of 2 here] | 0.25 h | 111% | 6 h | 2.7 h | 1.9 µL/min/1e6 cells | 2 nM | 11 µL/min/mg | Stable | 0.043 |  |  |  |
| O=C1CO[C@H]2CCN(C(=O)N3CCC(Cc4ccc(C(F)(F)F)cc4)CC3)C[C@H]2N1 [listing 2 of 2 here] |  |  |  |  |  |  |  |  |  | inactive | 93% | 60% |
